# Legend:
# GFP-ODC [1] = test: Cellular degradation of GFP-ODC; assay type: cell-based, human; conditions: 16 h, HEK-293T stably expressing GFP-ODC
# Summary of the method: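 HEK-293T stably expressing GFP-ODC were grown to 80% confluency in 60 mm plates and treated 16 h with compound or DMSO. Controls: 5 μM bortezomib, 20 μM chlorpromazine. Cells were pelleted, PBS-washed and lysed in RIPA with protease inhibitors (20 min on ice). Western blot followed; only the full-length 75 kDa GFP-ODC band was quantified, in triplicate.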
# [2] = test system: human constitutive 20S proteasome; test: Small peptide; assay type: biochemical; conditions: for max fold increase, chymotrypsin-like site: Suc-LLVY-AMC; for max fold increase, caspase-like site: Z-LLE-AMC
# Summary of the method: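 Human constitutive 20S proteasome (1 nM) in 38 mM Tris-HCl, 100 mM NaCl, pH 7.8 was preincubated with compound (8-point, 1.25–80 μM) at 37 °C. AMC substrates were added alone (final Suc-LLVY-AMC 20 µM, Z-LLE-AMC 20 µM, Boc-LRR-AMC 40 μM) or combined (6.67 μM each final). Fluorescence (380/460 nm) was read over 1 h at 37 °C. Hydrolysis rate was expressed as fold change versus vehicle.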
# 26S proteasome = test: Small peptide; assay type: biochemical; conditions: only at the highest concentration
# [3] = Cell viability, parallel CellTiter-Glo assay; assay type: cell-based, human; conditions: human, HEK-293T cells stably expressing GFP-ODC
# GFP-ODC [4] = test: Cell-based GFP-ODC AlphaLISA; design: species or system human; conditions: for IC50: Homo sapiens, HEK-293T, read-out: IC50 of the AlphaLISA signal; for reduction of the GFP-ODC AlphaLISA signal: 8-point titration, fresh powder stocks
# Summary of the method: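 HEK-293T cells stably expressing GFP-ODC, from a flow-sorted medium-GFP expressor pool, were plated at 10,000 cells/well in phenol red-free DMEM and dosed with compound or DMSO at plating. Cells were lysed in Surefire lysis buffer with shaking for 30 min at RT. Biotinylated anti-ODC plus anti-GFP acceptor bead (10× mix) went on for 1 h in the dark, then streptavidin donor bead for 30 min. Alpha signal read. Wells without anti-ODC served as negative control.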
# [5] = test system: purified human 20S proteasome; test: In vitro degradation of α-synuclein by purified 20S proteasome; assay type: biochemical; conditions: 3 h, compared to untreated proteasome
# Summary of the method: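 Purified human 20S proteasome in 50 mM HEPES, 5 mM DTT, pH 7.2 was preincubated with compound or DMSO for 45 min at 37 °C. Purified α-synuclein was then added and incubated 3 h at 37 °C; final reaction was 0.3 μM α-synuclein and 10 nM proteasome. GAPDH (0.5 μM) was added as loading control. α-Synuclein remaining was quantified by western blot versus DMSO.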
# EGFR = conditions: read-out: IC50 for EGFR tyrosine kinase inhibition; reported value; cited from earlier work
# [6] = Solubility observed in the AlphaLISA dose response; assay type: physicochemical; conditions: at higher concentrations of the dose response
# K48 ubiquitin = test: Cellular K48 ubiquitin levels; assay type: cell-based, human; conditions: same cell lysates as the GFP-ODC western blot
# HEK-293T cells = test: Cell viability, parallel CellTiter-Glo assay; assay type: cell-based, human; conditions: HEK-293T cells stably expressing GFP-ODC, 8-point titration
# [7] = combination of the three fluorogenic peptide probes
compound,measurement,setting,value
"CN(C)CCCN1c2ccccc2Sc2ccc(Cl)cc21 [CPZ, chlorpromazine]",full-length GFP-ODC remaining,GFP-ODC [1]; 20 μM compound,97%
same,overall max fold increase of 20S proteasome activity,[2]; [7],6.3 fold
same,catalytic sites of the 20S proteasome activated,[2]; individual fluorogenic peptide substrates,only activated the chymotrypsin-like site
same,activation of the 26S proteasome,26S proteasome,2 fold
CCN(CC)CCNc1ccc(CO)c2sc3ccccc3c(=O)c12 [Hycanthone],CC50,[3],69.7 µM
same,IC50,GFP-ODC [4],15.1 µM
CCN(CC)CCCC(C)Nc1c2ccc(Cl)cc2nc2ccc(OC)cc12 (centres unmarked) [Quinacrine],IC50,GFP-ODC [4],4.8 µM
CC(C)C[C@H]1C(=O)N2CCC[C@H]2[C@]2(O)O[C@](NC(=O)[C@@H]3C=C4c5cccc6[nH]c(Br)c(c56)C[C@H]4N(C)C3)(C(C)C)C(=O)N12 [bromocriptine],reduction of the GFP-ODC AlphaLISA signal,GFP-ODC [4],did not reduce the AlphaLISA signal below 50% (Figure S2) or did not reduce the AlphaLISA signal without significant cell death
C#Cc1cccc(Nc2ncnc3cc(OCCOC)c(OCCOC)cc23)c1 [erlotinib],full-length GFP-ODC remaining,GFP-ODC [1]; 10 μM compound,34%
same,full-length GFP-ODC remaining,GFP-ODC [1]; 20 μM compound,16%
same,α-synuclein remaining,[5]; 10 μM compound,68%
same,α-synuclein remaining,[5]; 20 μM compound,48%
same,IC50,EGFR,0.002 µM
same,"max fold increase, trypsin-like site",[2]; Boc-LRR-AMC,5.9 fold
same,"max fold increase, chymotrypsin-like site",[2],5.1 fold
same,"max fold increase, caspase-like site",[2],3.1 fold
same,overall max fold increase of 20S proteasome activity,[2]; [7],5.7 fold
same,"EC200, concentration at which the rate of proteolysis was doubled compared to the vehicle control","[2]; combination of the three fluorogenic peptide probes, 1 nM 20S",12 µM
same,solubility,[6],poor solubility at higher concentrations
same,effect on K48 ubiquitin / levels of ubiquitinylated proteins,K48 ubiquitin,no impact on the levels of ubiquitinylated proteins
same,activation of the 26S proteasome,26S proteasome,2.5- to 3 fold
same,cell cytotoxicity,HEK-293T cells,no significant cell cytotoxicity
same,IC50,GFP-ODC [4],5.4 µM
CNCCC(Oc1ccc(C(F)(F)F)cc1)c1ccccc1 (centres unmarked) [fluoxetine],reduction of the GFP-ODC AlphaLISA signal,GFP-ODC [4],did not reduce the AlphaLISA signal below 50% (Figure S2) or did not reduce the AlphaLISA signal without significant cell death
COC(=O)C[C@](O)(CCCC(C)(C)O)C(=O)O[C@@H]1C(OC)=C[C@]23CCCN2CCc2cc4c(cc2[C@H]13)OCO4 [homoharringtonine],reduction of the GFP-ODC AlphaLISA signal,GFP-ODC [4],significantly decreased the AlphaLISA signal but not in a dose-dependent manner
O=C(N/N=C/c1ccc([N+](=O)[O-])o1)c1ccc(O)cc1 [nifuroxazide],cell cytotoxicity,HEK-293T cells,low cytotoxicity
COc1cc2nc(N3CCN(C(=O)c4ccco4)CC3)nc(N)c2cc1OC [prazosin],full-length GFP-ODC remaining,GFP-ODC [1]; 20 μM compound,84%
same,"max fold increase, chymotrypsin-like site",[2],3.5 fold
same,"max fold increase, caspase-like site",[2],5.8 fold
same,overall max fold increase of 20S proteasome activity,[2]; [7],4.5 fold
same,activation of the 26S proteasome,26S proteasome,2.5- to 3 fold
same,reduction of the GFP-ODC AlphaLISA signal,GFP-ODC [4],did not reduce the AlphaLISA signal below 50% (Figure S2) or did not reduce the AlphaLISA signal without significant cell death
CC(=O)S[C@@H]1CC2=CC(=O)CC[C@]2(C)[C@H]2CC[C@@]3(C)[C@@H](CC[C@@]34CCC(=O)O4)[C@H]12 [spironolactone],cell cytotoxicity,HEK-293T cells,low cytotoxicity
CN1CCN(CC/C=C2/c3ccccc3Sc3ccc(S(=O)(=O)N(C)C)cc32)CC1 [thiothixene],reduction of the GFP-ODC AlphaLISA signal,GFP-ODC [4],did not reduce the AlphaLISA signal below 50% (Figure S2) or did not reduce the AlphaLISA signal without significant cell death
CC(C)[C@]12O[C@H]1[C@@H]1O[C@]13[C@]1(O[C@H]1C[C@H]1C4=C(CC[C@@]13C)C(=O)OC4)[C@@H]2O [triptolide],reduction of the GFP-ODC AlphaLISA signal,GFP-ODC [4],significantly decreased the AlphaLISA signal but not in a dose-dependent manner

# Source: paper PMC10157846 (ACS Omega, 2023)
